Assay results reported in ChEMBL document CHEMBL4689842, “EUbOPEN Chemogenomics Library wave 1” (2021).

Test system: HEK-293T
Assay: Multiplex assay against HEK293T;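 for Population Tubulin-Different-Phenotype (%): share of the cells with healthy nuclei that show this phenotype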
Assay type: toxicity, cell-based
Conditions: human
Method in brief: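 With compound added, live cells were imaged on a CQ1 microscope at 37°C and 5% CO2; staining with Hoechst33342, BioTracker Green Microtubule Cytoskeleton Dye, MitoTracker Red and Annexin V Alexa Fluor 680 had been done at seeding. The CellPathfinder machine-learning gating scheme split cells into Hoechst high-intensity objects or normal cells, normal cells into healthy, pyknosed or fragmented nuclei, and pyknosed cells into mitotic or apoptotic. The tubulin, mitochondrial-mass and membrane-permeability phenotypes are per cents of healthy-nucleus cells.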

[1] = 12 h, 1 µM, compound concentration 1 uM, replicate 1
[2] = 12 h, 1 µM, compound concentration 1 uM, replicate 2
[3] = 12 h, 10 µM, compound concentration 10 uM, replicate 1
[4] = 12 h, 10 µM, compound concentration 10 uM, replicate 2
[5] = 24 h, 1 µM, compound concentration 1 uM, replicate 1
[6] = 24 h, 1 µM, compound concentration 1 uM, replicate 2
[7] = 24 h, 10 µM, compound concentration 10 uM, replicate 1
[8] = 24 h, 10 µM, compound concentration 10 uM, replicate 2

COc1cccc2cc(-c3nc([C@H]4CC[C@H](C(=O)O)CC4)n4ncnc(N)c34)[nH]c12 [OSI-027]
Population Apoptotic (%) [1]: 25%
Population Fragmented Nuclei (%) [1]: 14%
Population Healthy Nuclei (%) [1]: 55%
Population Hoechst High Intensity Objects (%) [1]: 16%
Population Membrane Permeable-Phenotype (%) [1]: 3%
Population Mitochondria Different-Phenotype (%) [1]: 10%
Population Mitotic Cells (%) [1]: 74%
Population Normal (%) [1]: 83%
Population Pyknosed Nuclei (%) [1]: 29%
Population Tubulin-Different-Phenotype (%) [1]: 5%
Total Cell Count [1]: 587
Population Apoptotic (%) [2]: 9%
Population Fragmented Nuclei (%) [2]: 6%
Population Healthy Nuclei (%) [2]: 85%
Population Hoechst High Intensity Objects (%) [2]: 6%
Population Membrane Permeable-Phenotype (%) [2]: 2%
Population Mitochondria Different-Phenotype (%) [2]: 13%
Population Mitotic Cells (%) [2]: 90%
Population Normal (%) [2]: 93%
Population Pyknosed Nuclei (%) [2]: 7%
Population Tubulin-Different-Phenotype (%) [2]: 10%
Total Cell Count [2]: 997
Population Apoptotic (%) [3]: 23%
Population Fragmented Nuclei (%) [3]: 32%
Population Healthy Nuclei (%) [3]: 40%
Population Hoechst High Intensity Objects (%) [3]: 22%
Population Membrane Permeable-Phenotype (%) [3]: 8%
Population Mitochondria Different-Phenotype (%) [3]: 2%
Population Mitotic Cells (%) [3]: 76%
Population Normal (%) [3]: 77%
Population Pyknosed Nuclei (%) [3]: 27%
Population Tubulin-Different-Phenotype (%) [3]: 2%
Total Cell Count [3]: 379
Population Apoptotic (%) [4]: 10%
Population Fragmented Nuclei (%) [4]: 9%
Population Healthy Nuclei (%) [4]: 85%
Population Hoechst High Intensity Objects (%) [4]: 5%
Population Membrane Permeable-Phenotype (%) [4]: 0%
Population Mitochondria Different-Phenotype (%) [4]: 8%
Population Mitotic Cells (%) [4]: 89%
Population Normal (%) [4]: 94%
Population Pyknosed Nuclei (%) [4]: 5%
Population Tubulin-Different-Phenotype (%) [4]: 5%
Total Cell Count [4]: 1068
Population Apoptotic (%) [5]: 22%
Population Fragmented Nuclei (%) [5]: 15%
Population Healthy Nuclei (%) [5]: 60%
Population Hoechst High Intensity Objects (%) [5]: 19%
Population Membrane Permeable-Phenotype (%) [5]: 15%
Population Mitochondria Different-Phenotype (%) [5]: 8%
Population Mitotic Cells (%) [5]: 77%
Population Normal (%) [5]: 80%
Population Pyknosed Nuclei (%) [5]: 24%
Population Tubulin-Different-Phenotype (%) [5]: 20%
Total Cell Count [5]: 478
Population Apoptotic (%) [6]: 4%
Population Fragmented Nuclei (%) [6]: 7%
Population Healthy Nuclei (%) [6]: 83%
Population Hoechst High Intensity Objects (%) [6]: 8%
Population Membrane Permeable-Phenotype (%) [6]: 6%
Population Mitochondria Different-Phenotype (%) [6]: 13%
Population Mitotic Cells (%) [6]: 95%
Population Normal (%) [6]: 91%
Population Pyknosed Nuclei (%) [6]: 8%
Population Tubulin-Different-Phenotype (%) [6]: 37%
Total Cell Count [6]: 849
Population Apoptotic (%) [7]: 12%
Population Fragmented Nuclei (%) [7]: 29%
Population Healthy Nuclei (%) [7]: 53%
Population Hoechst High Intensity Objects (%) [7]: 14%
Population Membrane Permeable-Phenotype (%) [7]: 10%
Population Mitochondria Different-Phenotype (%) [7]: 3%
Population Mitotic Cells (%) [7]: 87%
Population Normal (%) [7]: 85%
Population Pyknosed Nuclei (%) [7]: 17%
Population Tubulin-Different-Phenotype (%) [7]: 6%
Total Cell Count [7]: 371
Population Apoptotic (%) [8]: 0%
Population Fragmented Nuclei (%) [8]: 18%
Population Healthy Nuclei (%) [8]: 78%
Population Hoechst High Intensity Objects (%) [8]: 5%
Population Membrane Permeable-Phenotype (%) [8]: 5%
Population Mitotic Cells (%) [8]: 100%
Population Normal (%) [8]: 94%
Population Pyknosed Nuclei (%) [8]: 2%
Population Tubulin-Different-Phenotype (%) [8]: 10%
Total Cell Count [8]: 1604

CCCS(=O)(=O)Nc1ccc(F)c(C(=O)c2c[nH]c3ncc(Cl)cc23)c1F [PLX-4720]
Population Apoptotic (%) [1]: 13%
Population Fragmented Nuclei (%) [1]: 16%
Population Healthy Nuclei (%) [1]: 62%
Population Hoechst High Intensity Objects (%) [1]: 11%
Population Membrane Permeable-Phenotype (%) [1]: 6%
Population Mitochondria Different-Phenotype (%) [1]: 4%
Population Mitotic Cells (%) [1]: 86%
Population Normal (%) [1]: 88%
Population Pyknosed Nuclei (%) [1]: 20%
Population Tubulin-Different-Phenotype (%) [1]: 8%
Total Cell Count [1]: 675
Population Apoptotic (%) [2]: 6%
Population Fragmented Nuclei (%) [2]: 7%
Population Healthy Nuclei (%) [2]: 87%
Population Hoechst High Intensity Objects (%) [2]: 2%
Population Membrane Permeable-Phenotype (%) [2]: 2%
Population Mitochondria Different-Phenotype (%) [2]: 10%
Population Mitotic Cells (%) [2]: 93%
Population Normal (%) [2]: 97%
Population Pyknosed Nuclei (%) [2]: 5%
Population Tubulin-Different-Phenotype (%) [2]: 14%
Total Cell Count [2]: 1750
Population Apoptotic (%) [3]: 21%
Population Fragmented Nuclei (%) [3]: 13%
Population Healthy Nuclei (%) [3]: 73%
Population Hoechst High Intensity Objects (%) [3]: 13%
Population Membrane Permeable-Phenotype (%) [3]: 3%
Population Mitochondria Different-Phenotype (%) [3]: 2%
Population Mitotic Cells (%) [3]: 78%
Population Normal (%) [3]: 86%
Population Pyknosed Nuclei (%) [3]: 12%
Population Tubulin-Different-Phenotype (%) [3]: 1%
Total Cell Count [3]: 751
Population Apoptotic (%) [4]: 11%
Population Fragmented Nuclei (%) [4]: 9%
Population Healthy Nuclei (%) [4]: 86%
Population Hoechst High Intensity Objects (%) [4]: 2%
Population Membrane Permeable-Phenotype (%) [4]: 0%
Population Mitochondria Different-Phenotype (%) [4]: 5%
Population Mitotic Cells (%) [4]: 88%
Population Normal (%) [4]: 97%
Population Pyknosed Nuclei (%) [4]: 4%
Population Tubulin-Different-Phenotype (%) [4]: 2%
Total Cell Count [4]: 1952
Population Apoptotic (%) [5]: 28%
Population Fragmented Nuclei (%) [5]: 13%
Population Healthy Nuclei (%) [5]: 78%
Population Hoechst High Intensity Objects (%) [5]: 7%
Population Membrane Permeable-Phenotype (%) [5]: 7%
Population Mitotic Cells (%) [5]: 71%
Population Normal (%) [5]: 92%
Population Pyknosed Nuclei (%) [5]: 7%
Population Tubulin-Different-Phenotype (%) [5]: 9%
Total Cell Count [5]: 803
Population Apoptotic (%) [6]: 3%
Population Fragmented Nuclei (%) [6]: 20%
Population Healthy Nuclei (%) [6]: 77%
Population Hoechst High Intensity Objects (%) [6]: 5%
Population Membrane Permeable-Phenotype (%) [6]: 8%
Population Mitochondria Different-Phenotype (%) [6]: 3%
Population Mitotic Cells (%) [6]: 96%
Population Normal (%) [6]: 94%
Population Pyknosed Nuclei (%) [6]: 2%
Population Tubulin-Different-Phenotype (%) [6]: 24%
Total Cell Count [6]: 2555
Population Apoptotic (%) [7]: 15%
Population Fragmented Nuclei (%) [7]: 14%
Population Healthy Nuclei (%) [7]: 78%
Population Hoechst High Intensity Objects (%) [7]: 6%
Population Membrane Permeable-Phenotype (%) [7]: 5%
Population Mitochondria Different-Phenotype (%) [7]: 2%
Population Mitotic Cells (%) [7]: 84%
Population Normal (%) [7]: 93%
Population Pyknosed Nuclei (%) [7]: 6%
Population Tubulin-Different-Phenotype (%) [7]: 3%
Total Cell Count [7]: 975
Population Apoptotic (%) [8]: 3%
Population Fragmented Nuclei (%) [8]: 29%
Population Healthy Nuclei (%) [8]: 68%
Population Hoechst High Intensity Objects (%) [8]: 3%
Population Membrane Permeable-Phenotype (%) [8]: 3%
Population Mitochondria Different-Phenotype (%) [8]: 1%
Population Mitotic Cells (%) [8]: 96%
Population Normal (%) [8]: 96%
Population Pyknosed Nuclei (%) [8]: 1%
Population Tubulin-Different-Phenotype (%) [8]: 4%
Total Cell Count [8]: 3379
